Shown are actives, neighbours in structure and some others; about 3.7% of the full set was active somewhere.
KCNQ1 act: potentiates or activates the human KCNQ1 potassium channel; P51787; CHO-K1 KCNQ1, thallium flux FluxOR fluorescence; active compounds read high; B-score at 10 µM; hit rate 0.35% among 310,000; AID 2648;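 active means fluorescence ratio B-score, a plate-corrected score, at least three library SD, with initial intensity B-score within 5 SD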
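Assay system: CHO-K1 cells stably expressing KCNQ1; Medium: assay buffer with matched DMSO; Also added: K+/Tl+ depolarizing stimulus; Dosing: single dose; Timing: dye 90 min, compound 20 min, room temperature; Measured by: kinetic FluxOR thallium fluorescence, 10-s 1-Hz baseline, 110-s post-stimulus read; Read-out: peak-minus-minimum fluorescence over initial fluorescence, negative-control normalized, B-scored.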
KCNK3 block: human KCNK3 channel inhibition, primary screen. O14649. CHO-KCNK3 thallium flux, FluxOR fluorescence; active compounds read low. B-score at 10 µM. hit rate 0.84% among 340,000. AID 602410;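 active means B-score under library mean minus 4 SD, starting fluorescence ratio at most library mean plus 5 SD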;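 further: more negative B-score means stronger inhibition of thallium flux through KCNK3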
hERG rescue: compounds protecting human hERG from proarrhythmic drug block; Q12809; CHO-hERG, FluxOR thallium flux, dofetilide IC70 present; activation (rescue from dofetilide block), less the hit threshold, % at 10 µM; hit rate 0.51% among 310,000; AID 1511;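 active means activation above the mean of controls blocked by dofetilide plus 5 SD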;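 further: thallium influx through hERG after potassium depolarization seen as dye fluorescence rise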
Target sequence (Q12809 whole entry, looked up): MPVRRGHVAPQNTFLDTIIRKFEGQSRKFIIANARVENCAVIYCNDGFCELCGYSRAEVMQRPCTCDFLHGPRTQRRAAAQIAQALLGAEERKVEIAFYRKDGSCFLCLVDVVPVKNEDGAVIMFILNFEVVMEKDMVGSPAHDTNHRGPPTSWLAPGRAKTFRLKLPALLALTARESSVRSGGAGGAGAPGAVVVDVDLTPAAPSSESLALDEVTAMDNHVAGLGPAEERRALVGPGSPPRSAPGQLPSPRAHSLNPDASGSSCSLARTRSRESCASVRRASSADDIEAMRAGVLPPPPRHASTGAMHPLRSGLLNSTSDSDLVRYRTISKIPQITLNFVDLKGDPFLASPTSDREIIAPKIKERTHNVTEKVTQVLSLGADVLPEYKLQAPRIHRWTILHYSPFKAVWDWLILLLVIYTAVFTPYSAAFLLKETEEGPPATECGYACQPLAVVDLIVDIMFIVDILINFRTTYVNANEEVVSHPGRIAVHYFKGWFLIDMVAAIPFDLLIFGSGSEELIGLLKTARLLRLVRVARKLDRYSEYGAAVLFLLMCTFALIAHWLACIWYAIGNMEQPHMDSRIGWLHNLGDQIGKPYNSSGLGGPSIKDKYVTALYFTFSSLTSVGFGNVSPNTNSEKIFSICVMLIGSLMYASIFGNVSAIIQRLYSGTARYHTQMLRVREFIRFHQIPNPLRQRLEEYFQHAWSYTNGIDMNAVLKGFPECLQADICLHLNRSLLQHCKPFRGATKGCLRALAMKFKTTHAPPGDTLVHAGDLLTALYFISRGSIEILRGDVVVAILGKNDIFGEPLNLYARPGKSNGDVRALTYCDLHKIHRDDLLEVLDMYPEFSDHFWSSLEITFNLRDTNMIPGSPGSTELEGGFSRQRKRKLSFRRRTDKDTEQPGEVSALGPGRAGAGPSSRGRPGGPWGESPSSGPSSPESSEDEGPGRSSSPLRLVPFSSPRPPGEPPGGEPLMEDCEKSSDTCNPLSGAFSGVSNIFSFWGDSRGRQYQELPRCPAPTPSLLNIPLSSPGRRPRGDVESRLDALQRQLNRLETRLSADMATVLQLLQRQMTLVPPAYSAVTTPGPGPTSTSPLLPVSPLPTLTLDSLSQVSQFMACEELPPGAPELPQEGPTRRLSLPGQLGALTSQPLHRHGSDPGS
Kir21 block: blocks the mouse Kir2.1 inward-rectifier potassium channel; B-score at 10 µM; hit rate 0.85% among 310,000; P35561; HEK293-Kir2.1, FluxOR thallium flux fluorescence; active compounds read low;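 active means fluorescence ratio B-score at or below minus 3 SD of library scores, with starting-brightness B-score within 2 SD, cut at about -4.2 in these data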;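 further: channel flux triggered by added potassium and thallium sulfate stimulus; B-score of peak minus minimum fluorescence over baseline after thallium stimulus; more negative B-score means stronger Kir2.1 block with less thallium influx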
KCNK9 inh: human KCNK9 channel inhibition. B-score at 10 µM. hit rate 1.2% among 310,000. HEK293 KCNK9, FluxOR thallium flux fluorescence; active compounds read low. Q9NPC2. AID 488922;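 active means ratio B-score over 3 SD below the library mean, with starting fluorescence within 5 SD of its mean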;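 further: negative B-score means less thallium flux so channel inhibition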
KCNQ1 inh: blocks the human KCNQ1 potassium channel. CHO-K1 KCNQ1, FluxOR thallium flux fluorescence; active compounds read high. hit rate 1.3% among 310,000. B-score at 10 µM;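 active means compounds whose thallium flux B-score, printed positive for inhibition, exceeds three library SD while starting fluorescence stays within three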;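 further: channel opened by potassium depolarization with thallium stimulus after 20 min compound exposure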
KCNK3 confirm: confirmation of human KCNK3 two-pore domain potassium channel inhibitors. shares compounds with KCNK3 block. CHO-KCNK3 thallium flux, FluxOR fluorescence; 0% buffer, 100% carvedilol maximal block. ratio percent of control, % at 10 µM. hit rate 99% among 2,400;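 active means ratio percent of control, averaged over triplicates, above buffer control mean plus 5 SD, cut at about 64% in these data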;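 further: ratio is the fluorescence rise from min to max over baseline after thallium stimulus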
KCNK3 uninduced: counter-screen for KCNK3 inhibitors: effect in non-induced cells. shares compounds with KCNK3 block. hit rate 40% among 2,400. AID 651747. non-induced KCNK3 parental cells, FluxOR thallium flux; active compounds read low. thallium flux ratio (lower = more inhibition) at 10 µM;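 active means thallium flux ratio, averaged over three wells, more than 5 SD below the buffer control mean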;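 further: host cells are CHO cells without KCNK3 induction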
Large screens that a line does not name were inactive (follow-up assays come after a bar, where shown).

O=C(C1CCCCC1)N1CCN(c2ccnc3cc(Cl)ccc23)CC1	KCNK3 block -8.8 | KCNK3 confirm 115 | KCNK3 uninduced inactive
CCCN(c1nc(C)cc(OC)n1)S(=O)(=O)c1ccccc1	KCNK3 block -12, Kir21 block -8.3 | KCNK3 confirm 101 | KCNK3 uninduced inactive
O=C(Cn1cc(S(=O)(=O)Cc2ccc([N+](=O)[O-])cc2)c2ccccc21)N1CCOCC1	none
O=C(COC(=O)c1cccs1)Nc1cccc(Cl)c1	none (no result: KCNQ1 act, hERG rescue, Kir21 block, KCNK9 inh, KCNQ1 inh)
CCc1cc(CN2CCOCC2)c(NC(=O)c2ccccc2)s1	KCNK3 block -9.27 | KCNK3 confirm 102.0 | KCNK3 uninduced inactive
COc1ccc(C)cc1-n1c(SCC(=O)Nc2cc(C)on2)nc2sc(C)c(C)c2c1=O	KCNK3 block -11 | KCNK3 confirm 128 | KCNK3 uninduced inactive
COc1ccc(-c2nc3ccccn3c2CN2CCN(c3ccccc3F)CC2)cc1	KCNK3 block -8.8 | KCNK3 confirm 106 | KCNK3 uninduced 0.16
Cc1ccc2[nH]cc(/C=C/c3cc[n+](C)cc3)c2c1	none
CN(C)C(=O)CCc1ccc2c3c([nH]c2c1)[C@]1(CCC2CCCC2)[C@@H](C(=O)N2CCOCC2)C[C@H](CC(=O)NC(C)(C)C)C(=O)N1CC3	none (no result: KCNQ1 act, hERG rescue, Kir21 block, KCNK9 inh, KCNQ1 inh)
COc1cccc(NC(=O)CN(C)C(=O)c2cc(-c3ccccc3)nc3ccccc23)c1	none
N#Cc1cn(CCCOc2ccccc2)c2ccccc12	KCNK3 block -9.5 | KCNK3 confirm 115 | KCNK3 uninduced 0.14
O=[N+]([O-])C(=C1SCCS1)C(=C(Cl)Cl)N1CCCCC1	KCNK3 block -11 | KCNK3 confirm 105 | KCNK3 uninduced inactive
COC(=O)c1c(S(=O)(=O)NCc2ccccc2)sc(C(=O)O)c1C	KCNK3 block -11 | KCNK3 confirm 121 | KCNK3 uninduced 0.16
O=C1OC(c2cccs2)=N/C1=C\c1ccc(-c2ccccc2Cl)o1	KCNK9 inh -7.85 | KCNK3 confirm 141.0 | KCNK3 uninduced 0.106
COc1cccc(NC(=O)CN(C)C(=O)c2cc(-c3ccc(F)cc3)nc3ccccc23)c1	KCNK3 block -9.3 | KCNK3 confirm 133 | KCNK3 uninduced 0.11
COc1ccc(-c2ccc(C3C(C#N)=C(N)Oc4n[nH]c(C)c43)o2)cc1 (stereo not drawn)	KCNK3 block -11 | KCNK3 confirm 89 | KCNK3 uninduced inactive
COc1ccc(OC)c(-c2csc(NC(=O)C3=COCCO3)n2)c1	KCNK3 block -9.1 | KCNK3 confirm 91 | KCNK3 uninduced inactive
Cc1ccc(S(=O)(=O)NCC(=O)OCC(=O)NC(=O)NC2CCCC2)cc1	none
Cc1nn(Cc2ccc(Cl)cc2)c(C)c1NC(=O)c1noc2c1CCc1ccccc1-2	KCNK3 block -8.75 | KCNK3 confirm 117.0 | KCNK3 uninduced inactive
O=C(CN1CCN(C(C(=O)Nc2ccc(F)cc2)c2ccccc2)CC1)NC1CC1 (stereo not drawn)	none (no result: KCNQ1 act, hERG rescue, Kir21 block, KCNK9 inh, KCNQ1 inh)
CC(Nc1nc(-c2cccnc2)nc2ccccc12)c1ccc(F)cc1 (stereo not drawn)	KCNK3 block -16.9, KCNK9 inh -7.86, KCNQ1 inh 8 | KCNK3 confirm 125.0 | KCNK3 uninduced inactive
Cc1cccn2c(=O)nc(SCC(=O)NCc3ccccc3)nc12	none
CCOc1ccc(OCC)c(S(=O)(=O)n2cnc(C)c2)c1	KCNK3 block -8.8 | KCNK3 confirm 82 | KCNK3 uninduced inactive
CCOc1ccc(CN(C)c2nc(-c3cccnc3)nc3ccccc23)cc1OC	KCNK3 block -16 | KCNK3 confirm 104 | KCNK3 uninduced inactive
CC1Sc2ccc(S(=O)(=O)CCC(=O)NC(C)c3ccccc3)cc2NC1=O (stereo not drawn)	none
Cc1cccc(Nc2nc(N)c([N+](=O)[O-])c(N3CC(C)OC(C)C3)n2)c1 (stereo not drawn)	KCNK3 block -9 | KCNK3 confirm 88 | KCNK3 uninduced inactive
CNc1nc(-c2c(C)n(C)c3ccc(OC)cc23)cs1	none
CCn1c2ccccc2c2cc(/C=N/NC(=O)c3ccncc3)ccc21	KCNK3 block -11 | KCNK3 confirm 116 | KCNK3 uninduced 0.14
Cc1ccc(N2CCN(C(=S)Nc3ccccc3C)CC2)cc1	none
O=C(Nc1ccccc1O)N1c2ccccc2Sc2ccccc21	KCNK3 block -10 | KCNK3 confirm 103 | KCNK3 uninduced inactive
CC(C)N(C(=O)c1ccc2nc(-c3ccccc3)c(-c3ccccc3)nc2c1)C(C)C	none
CN(c1ccccc1)S(=O)(=O)c1ccc(NC(=O)c2nc(S(C)(=O)=O)ncc2Cl)cc1	KCNK3 block -9, Kir21 block -4.5 | KCNK3 confirm 106 | KCNK3 uninduced 0.15
CC1(C)Cc2cccc(C(=O)NCc3ccco3)c2O1	KCNK3 block -11 | KCNK3 confirm 105 | KCNK3 uninduced inactive
COCCn1c(/C=C/c2ccccc2)nc2ccccc21	KCNK3 block -8.8 | KCNK3 confirm 83 | KCNK3 uninduced inactive
Cc1ccccc1NC(=O)c1oc(=O)c2ccccc2c1-c1ccccc1	none
CCOc1ccc(/C=C/C(O)=C2/C(=O)N(C)C3(C)CC2c2ccccc2O3)cc1OC (stereo not drawn)	KCNK3 block -9.88 | KCNK3 confirm 88.3 | KCNK3 uninduced inactive
Oc1c(Br)cc(Br)cc1CNn1cnnc1	none
CCOC(=O)c1cnn(-c2nc(OCC)cc(OCC)n2)c1C	none
CCN(CC)S(=O)(=O)c1ccc(N(C)C)c(NC(=O)C2CCCC2)c1	none
Cc1oc2c(cc(NS(=O)(=O)c3ccc(F)cc3)c3ccccc32)c1C(=O)O	none
COC(=O)C1CCN(C(=O)COC(=O)c2cc(-c3ccccc3)nc3ccc(OC)cc23)CC1	KCNK3 block -12 (no result: KCNQ1 act, hERG rescue, Kir21 block, KCNK9 inh, KCNQ1 inh) | KCNK3 confirm 105 | KCNK3 uninduced inactive
O=c1cc(CN2CCN(C/C=C/c3ccccc3)CC2)c2cc(O)c(-c3ccccc3)cc2o1	none
CCn1ccnc1CN(C)Cc1c(C(=O)N2CCCCCCC2)nc2ccc(Cl)cn12	none
CCc1cc2c(=O)n(Cc3ccco3)c(SCC(=O)N(C)C3CCS(=O)(=O)C3)nc2s1 (stereo not drawn)	KCNK3 block -9.9 | KCNK3 confirm 100 | KCNK3 uninduced inactive
Cc1cc(C(F)(F)F)n(-c2nc(C(=O)N/N=C/c3ccc(F)cc3)cs2)n1	none
Cc1ccc(NC(=S)N(CCN2CCOCC2)Cc2cc3cc4c(cc3[nH]c2=O)OCCO4)cc1	KCNK3 block -8.93 | KCNK3 confirm 98.3 | KCNK3 uninduced inactive

Screens deposited in PubChem BioAssay by Johns Hopkins Ion Channel Center.
